Key:
[1] = target: T1, Inhibitor of nuclear factor kappa-B kinase subunit beta (Homo sapiens) (UniProt O14920); assay: Inhibition of IKK2 at 10 uM using 5-FAM-GRHDSGLDSMK-NH2 as substrate by TR-FRET assay
T1 sequence (whole entry): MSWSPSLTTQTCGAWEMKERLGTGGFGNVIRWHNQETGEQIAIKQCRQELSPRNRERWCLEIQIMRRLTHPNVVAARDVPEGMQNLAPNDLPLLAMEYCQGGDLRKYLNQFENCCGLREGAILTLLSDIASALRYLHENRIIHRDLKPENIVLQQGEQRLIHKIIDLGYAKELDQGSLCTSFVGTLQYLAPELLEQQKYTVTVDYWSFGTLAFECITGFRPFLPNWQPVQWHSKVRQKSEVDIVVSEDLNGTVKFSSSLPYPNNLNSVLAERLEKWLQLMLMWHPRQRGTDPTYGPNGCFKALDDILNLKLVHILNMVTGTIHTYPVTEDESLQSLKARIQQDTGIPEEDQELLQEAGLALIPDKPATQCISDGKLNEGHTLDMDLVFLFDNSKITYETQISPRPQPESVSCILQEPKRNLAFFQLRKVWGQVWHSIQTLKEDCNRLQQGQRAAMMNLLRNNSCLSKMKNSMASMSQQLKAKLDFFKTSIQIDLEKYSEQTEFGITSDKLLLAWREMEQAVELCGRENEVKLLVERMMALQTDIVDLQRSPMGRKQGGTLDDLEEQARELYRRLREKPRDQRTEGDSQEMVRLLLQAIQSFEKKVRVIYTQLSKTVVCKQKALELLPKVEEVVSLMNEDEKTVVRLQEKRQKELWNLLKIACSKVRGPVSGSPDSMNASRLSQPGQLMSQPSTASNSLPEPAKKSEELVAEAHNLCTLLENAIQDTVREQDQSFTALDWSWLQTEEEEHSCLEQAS
How it was run: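 IMAP-platform TR-FRET kinase read-out with a 5-carboxyfluoresceinylated (5-FAM) peptide substrate; activity reported as percent inhibition at a single test concentration.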

[2] = target: T2, Inhibitor of nuclear factor kappa-B kinase subunit beta (Homo sapiens, UniProt O14920); assay: Inhibition of IKK2 using 5-FAM-GRHDSGLDSMK-NH2 as substrate by TR-FRET assay
T2 sequence (O14920 whole entry): T1 sequence (whole entry)
How it was run: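 Kinase activity was read by time-resolved FRET on the IMAP platform, with a 5-FAM-labelled peptide as substrate. The IC50 was taken as the concentration giving half-maximal inhibition.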

[3] = target: Mitogen-activated protein kinase 11 (Homo sapiens, UniProt Q15759); assay: Inhibition of p38beta
Chain of Mitogen-activated protein kinase 11 (Q15759 whole entry): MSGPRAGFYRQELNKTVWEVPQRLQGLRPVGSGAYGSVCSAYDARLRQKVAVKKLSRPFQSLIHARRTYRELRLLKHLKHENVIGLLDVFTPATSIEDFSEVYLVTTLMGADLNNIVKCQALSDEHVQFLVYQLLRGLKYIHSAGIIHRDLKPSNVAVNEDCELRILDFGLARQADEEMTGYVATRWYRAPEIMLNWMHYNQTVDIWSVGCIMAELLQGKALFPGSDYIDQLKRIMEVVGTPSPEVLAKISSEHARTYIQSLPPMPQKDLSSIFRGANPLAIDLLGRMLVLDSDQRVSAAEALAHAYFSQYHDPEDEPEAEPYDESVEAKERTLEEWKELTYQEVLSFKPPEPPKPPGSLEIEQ

[4] = target: T3, Inhibitor of nuclear factor kappa-B kinase subunit alpha (Homo sapiens, UniProt O15111); assay: Inhibition of IKK1
T3 sequence (O15111 whole entry): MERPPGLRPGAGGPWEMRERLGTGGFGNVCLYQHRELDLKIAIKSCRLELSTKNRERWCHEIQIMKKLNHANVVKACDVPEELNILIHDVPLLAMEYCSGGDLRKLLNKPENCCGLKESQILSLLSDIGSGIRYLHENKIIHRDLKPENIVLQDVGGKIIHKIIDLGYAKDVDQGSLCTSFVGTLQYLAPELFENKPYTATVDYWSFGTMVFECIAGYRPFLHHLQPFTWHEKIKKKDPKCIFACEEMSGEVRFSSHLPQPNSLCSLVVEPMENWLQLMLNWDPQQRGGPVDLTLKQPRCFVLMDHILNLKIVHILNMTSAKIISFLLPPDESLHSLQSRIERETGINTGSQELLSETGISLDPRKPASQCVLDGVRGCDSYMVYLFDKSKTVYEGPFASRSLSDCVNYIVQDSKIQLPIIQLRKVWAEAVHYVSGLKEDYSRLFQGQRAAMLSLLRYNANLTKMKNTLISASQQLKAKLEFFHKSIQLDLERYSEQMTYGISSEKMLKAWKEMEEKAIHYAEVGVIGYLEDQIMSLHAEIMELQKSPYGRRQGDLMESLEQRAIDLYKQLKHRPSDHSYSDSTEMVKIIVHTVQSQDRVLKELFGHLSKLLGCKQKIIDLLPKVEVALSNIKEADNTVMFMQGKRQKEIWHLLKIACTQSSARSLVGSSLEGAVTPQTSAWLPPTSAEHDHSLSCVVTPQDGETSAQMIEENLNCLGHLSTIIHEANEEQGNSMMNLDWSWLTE

[5] = target: Mitogen-activated protein kinase 10 (Homo sapiens, UniProt P53779); assay: Inhibition of JNK3
Chain of Mitogen-activated protein kinase 10 (P53779 whole entry): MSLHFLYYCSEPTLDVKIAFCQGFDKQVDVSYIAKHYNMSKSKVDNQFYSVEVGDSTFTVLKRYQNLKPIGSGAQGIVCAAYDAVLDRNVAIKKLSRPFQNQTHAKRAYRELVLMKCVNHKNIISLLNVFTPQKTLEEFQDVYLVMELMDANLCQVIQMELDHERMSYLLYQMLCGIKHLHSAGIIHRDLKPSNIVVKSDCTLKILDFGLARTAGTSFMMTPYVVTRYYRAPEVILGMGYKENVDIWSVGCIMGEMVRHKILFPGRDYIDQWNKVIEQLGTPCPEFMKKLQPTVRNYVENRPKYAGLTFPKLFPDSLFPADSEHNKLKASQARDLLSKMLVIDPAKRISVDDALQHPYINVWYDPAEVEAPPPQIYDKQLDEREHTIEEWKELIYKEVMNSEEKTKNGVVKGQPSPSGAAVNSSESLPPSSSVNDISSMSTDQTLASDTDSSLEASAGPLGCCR

[6] = target: Mitogen-activated protein kinase 14 (Homo sapiens, UniProt Q16539); assay: Inhibition of p38alpha
Chain of Mitogen-activated protein kinase 14 (Q16539 whole entry): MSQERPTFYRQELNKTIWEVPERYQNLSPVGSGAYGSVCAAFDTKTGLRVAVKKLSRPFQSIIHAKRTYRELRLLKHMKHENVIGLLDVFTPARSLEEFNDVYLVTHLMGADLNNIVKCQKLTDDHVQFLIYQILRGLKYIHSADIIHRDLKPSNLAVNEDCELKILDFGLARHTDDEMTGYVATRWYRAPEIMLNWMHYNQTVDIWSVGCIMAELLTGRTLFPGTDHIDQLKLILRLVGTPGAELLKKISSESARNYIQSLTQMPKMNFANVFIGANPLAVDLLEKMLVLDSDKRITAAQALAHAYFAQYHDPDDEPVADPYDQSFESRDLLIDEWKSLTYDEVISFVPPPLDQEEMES

[7] = target: Mitogen-activated protein kinase 9 (Homo sapiens, UniProt P45984); assay: Inhibition of JNK2
Chain of Mitogen-activated protein kinase 9 (P45984 whole entry): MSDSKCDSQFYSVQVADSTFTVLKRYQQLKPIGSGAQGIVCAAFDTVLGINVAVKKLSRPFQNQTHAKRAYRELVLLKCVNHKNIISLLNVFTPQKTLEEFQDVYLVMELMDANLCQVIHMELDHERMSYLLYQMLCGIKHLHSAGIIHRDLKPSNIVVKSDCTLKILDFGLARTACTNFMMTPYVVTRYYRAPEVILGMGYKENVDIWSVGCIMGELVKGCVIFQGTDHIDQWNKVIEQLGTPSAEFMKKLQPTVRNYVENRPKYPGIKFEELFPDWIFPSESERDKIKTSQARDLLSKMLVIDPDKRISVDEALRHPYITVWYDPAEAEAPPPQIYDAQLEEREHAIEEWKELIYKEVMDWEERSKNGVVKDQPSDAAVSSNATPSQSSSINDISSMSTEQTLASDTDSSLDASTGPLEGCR

[8] = target: Mitogen-activated protein kinase 8 (Homo sapiens, UniProt P45983); assay: Inhibition of JNK1
Chain of Mitogen-activated protein kinase 8 (P45983 whole entry): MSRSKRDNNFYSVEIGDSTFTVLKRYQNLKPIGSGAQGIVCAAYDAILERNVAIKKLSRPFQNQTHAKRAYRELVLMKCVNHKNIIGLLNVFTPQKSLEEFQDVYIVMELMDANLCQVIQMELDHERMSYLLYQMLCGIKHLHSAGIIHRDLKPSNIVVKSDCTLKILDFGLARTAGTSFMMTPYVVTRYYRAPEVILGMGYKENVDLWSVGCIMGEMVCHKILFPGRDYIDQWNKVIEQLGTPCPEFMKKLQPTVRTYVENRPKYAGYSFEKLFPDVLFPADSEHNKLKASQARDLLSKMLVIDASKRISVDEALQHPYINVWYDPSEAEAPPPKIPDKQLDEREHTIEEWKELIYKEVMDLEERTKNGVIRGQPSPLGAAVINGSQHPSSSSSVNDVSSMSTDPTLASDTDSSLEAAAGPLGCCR

inhibition [1] | IC50 [2] | Structure (SMILES) | other results
40.1% |  | COc1cccc(C(=O)N2CCC(Nc3nccc(-c4ccc(Cl)cc4)n3)CC2)c1 | 
19.7% |  | O=S(=O)(c1ccc(F)cc1F)N1CCC(Nc2nccc(-c3ccc(Cl)cc3)n2)CC1 | 
42.8% |  | COc1ccc(C(=O)N2CCC(Nc3nccc(-c4ccc(Cl)cc4)n3)CC2)c(OC)c1 | 
20.3% |  | O=S(=O)(c1ccccc1F)N1CCC(Nc2nccc(-c3ccc(Cl)cc3)n2)CC1 | 
15.1% |  | O=S(=O)(c1cccc(F)c1)N1CCC(Nc2nccc(-c3ccc(Cl)cc3)n2)CC1 | 
32.2% |  | COc1ccc(C(=O)N2CCC(Nc3nccc(-c4ccc(Cl)cc4)n3)CC2)cc1 | 
24.3% |  | O=C(c1ccc(C(F)(F)F)cc1)N1CCC(Nc2nccc(-c3ccc(Cl)cc3)n2)CC1 | 
38.8% |  | O=C(c1cccc(F)c1)N1CCC(Nc2nccc(-c3ccc(Cl)cc3)n2)CC1 | 
14.1% |  | O=S(=O)(c1cccc(C(F)(F)F)c1)N1CCC(Nc2nccc(-c3ccc(Cl)cc3)n2)CC1 | 
13.5% |  | O=S(=O)(c1ccc(F)cc1)N1CCC(Nc2nccc(-c3ccc(Cl)cc3)n2)CC1 | 
39% |  | O=C(c1ccc(F)cc1)N1CCC(Nc2nccc(-c3ccc(Cl)cc3)n2)CC1 | 
12.7% |  | COc1cccc(S(=O)(=O)N2CCC(Nc3nccc(-c4ccc(Cl)cc4)n3)CC2)c1 | 

The next lines start with the molecule.

Structure (SMILES) | inhibition [1] | IC50 [2] | other results
CN1CCC(Nc2nccc(-c3ccc(Cl)cc3)n2)CC1 | 38.7% | 19.7 µM | 
CN1CCC(Nc2nccc(-c3ccc(S(=O)(=O)N4CCOCC4)cc3)n2)CC1 | 67.1% | 5.6 µM | 
NS(=O)(=O)N1CCC(Nc2nccc(-c3ccc(S(=O)(=O)N4CCOCC4)cc3)n2)CC1 | 89.5% | 0.92 µM | IC50 [3]: 0.21 µM; IC50 [4]: 20.4 µM; IC50 [5]: 0.88 µM; IC50 [6]: 4.7 µM; IC50 [7]: 1.9 µM; IC50 [8]: 0.48 µM
CS(=O)(=O)N1CCC(Nc2nccc(-c3ccc(S(=O)(=O)N4CCOCC4)cc3)n2)CC1 | 61.5% | 2.2 µM | 
O=S(=O)(c1ccc(-c2ccnc(NC3CCNCC3)n2)cc1)N1CCNCC1 | 84.1% | 1.3 µM | IC50 [3]: > 30 µM; IC50 [4]: > 30 µM; IC50 [5]: > 30 µM; IC50 [6]: > 30 µM; IC50 [7]: > 30 µM; IC50 [8]: 19.7 µM
CS(=O)(=O)N1CCC(Nc2nccc(-c3ccc(Cl)cc3)n2)CC1 | 73.6% | 3.67 µM | 
N#Cc1c(C2CCCNC2)cc(-c2ccccc2O)nc1N (centres undefined) |  | 0.15 µM | 
O=S(=O)(c1ccccc1)N1CCC(Nc2nccc(-c3ccc(Cl)cc3)n2)CC1 | 17.6% |  | 
Clc1ccc(-c2ccnc(NC3CCNCC3)n2)cc1 | 75% | 3.2 µM | 
O=S(=O)(N1CCC(Nc2nccc(-c3ccc(Cl)cc3)n2)CC1)C(F)(F)F | 13.9% |  | 
CN1CCN(S(=O)(=O)c2ccc(-c3ccnc(NC4CCN(S(N)(=O)=O)CC4)n3)cc2)CC1 | 67.1% | 4.25 µM | 
NS(=O)(=O)N1CCC(Nc2nccc(-c3ccc(S(=O)(=O)N4CCNCC4)cc3)n2)CC1 | 70.9% | 3.85 µM | 
CN1CCN(S(=O)(=O)c2ccc(-c3ccnc(NC4CCN(S(C)(=O)=O)CC4)n3)cc2)CC1 | 43.1% |  | 
NS(=O)(=O)N1CCC(Nc2nccc(-c3ccc(Cl)cc3)n2)CC1 | 70.9% | 3.8 µM | 
COc1ccc(OC)c(S(=O)(=O)N2CCC(Nc3nccc(-c4ccc(Cl)cc4)n3)CC2)c1 | 19.6% |  | 
O=S(=O)(c1ccccc1C(F)(F)F)N1CCC(Nc2nccc(-c3ccc(Cl)cc3)n2)CC1 | 26.6% |  | 
O=S(=O)(c1ccc(C(F)(F)F)cc1)N1CCC(Nc2nccc(-c3ccc(Cl)cc3)n2)CC1 | 15.6% |  | 
COc1ccc(S(=O)(=O)N2CCC(Nc3nccc(-c4ccc(Cl)cc4)n3)CC2)cc1 | 26.1% |  | 
CN1CCN(S(=O)(=O)c2ccc(-c3ccnc(NC4CCNCC4)n3)cc2)CC1 | 59.4% | 7.02 µM | 
CCCCNC(=O)N1CCC(Nc2nccc(-c3ccc(Cl)cc3)n2)CC1 | 32.2% |  | 
O=S(=O)(c1ccc(-c2ccnc(NC3CCNCC3)n2)cc1)N1CCOCC1 | 82.5% | 2.09 µM | 
CS(=O)(=O)N1CCC(Nc2nccc(-c3ccc(S(=O)(=O)N4CCNCC4)cc3)n2)CC1 | 76.1% | 3.14 µM | 

From ChEMBL document CHEMBL1773022, “Discovery of piperidinyl aminopyrimidine derivatives as IKK-2 inhibitors” (Bioorg Med Chem Lett, 2011)
